These results are taken from ChEMBL document CHEMBL5230167, “Discovery of N-sulfonylated aminosalicylic acids as dual MCL-1/BCL-xL inhibitors” (RSC Med Chem, 2023).

The target in test [1] is T1, Induced myeloid leukemia cell differentiation protein Mcl-1 (Homo sapiens, UniProt Q07820). The test can be described thus: Inhibition of FITC-labelled BAK BH3 peptide to 6His-MBP tagged recombinant human MCL-1 (172 to 327 residues) expressed in Escherichia coli assessed as inhibition constant by fluorescence polarization competition assay. Summed up: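 Fluorescence polarization competition: compounds titrated into a mixture of MCL-1 (residues 172–327) and FITC-labelled BAK BH3 peptide. Displacement of the peptide was followed by the change in polarization, and Ki was derived from the competition titration.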

For the next test, the target named is Bcl-2-like protein 1 (Homo sapiens, UniProt Q07817). In words: Binding affinity to BCL-xL (unknown origin) assessed as inhibition constant.
For test [2], the species on record is Homo sapiens. In words: Selectivity index, ratio of Ki for inhibition of FITC-labelled BAK BH3 peptide to 6His-MBP tagged recombinant human MCL-1 (172 to 327 residues) expressed in Escherichia coli assessed as inhibition constant to Ki for binding affinity to BCL-xL (unknown origin) assessed as inhibition constant.
Test [3] has as its target T1, Induced myeloid leukemia cell differentiation protein Mcl-1. The test can be described thus: Binding affinity to MCL-1 (unknown origin) assessed as inhibition constant.
For test [4], the species on record is Homo sapiens. The test can be described thus: Selectivity index, ratio of Ki for inhibition of FITC-labelled BAK BH3 peptide to MCL-1 (172 to 327 residues) (unknown origin) assessed as inhibition constant to Ki for binding affinity to BCL-xL (unknown origin) assessed as inhibition constant.

Sequence of Bcl-2-like protein 1 (Q07817 whole entry, the tested form may be a part): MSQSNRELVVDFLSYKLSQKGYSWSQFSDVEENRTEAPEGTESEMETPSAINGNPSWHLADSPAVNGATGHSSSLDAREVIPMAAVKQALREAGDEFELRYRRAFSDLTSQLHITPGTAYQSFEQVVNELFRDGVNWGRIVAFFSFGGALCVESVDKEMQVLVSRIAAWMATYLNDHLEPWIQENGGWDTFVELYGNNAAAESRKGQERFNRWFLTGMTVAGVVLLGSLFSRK
T1 sequence (Q07820 whole entry, the tested form may be a part): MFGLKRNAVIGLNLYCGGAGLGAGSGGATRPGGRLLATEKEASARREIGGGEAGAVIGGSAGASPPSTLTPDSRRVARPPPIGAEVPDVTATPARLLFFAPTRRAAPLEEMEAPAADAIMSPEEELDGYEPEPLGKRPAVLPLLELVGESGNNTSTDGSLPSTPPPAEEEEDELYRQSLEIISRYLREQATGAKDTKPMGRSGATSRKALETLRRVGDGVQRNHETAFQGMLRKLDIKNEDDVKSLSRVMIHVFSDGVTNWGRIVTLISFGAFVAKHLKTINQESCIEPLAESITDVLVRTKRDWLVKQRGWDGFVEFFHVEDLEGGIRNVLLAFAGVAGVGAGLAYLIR

Turning to `Cc1cc(Oc2ccc(S(=O)(=O)N(c3ccc(C(=O)O)c(O)c3)C3CCCC3)cc2)cc(C)c1Cl`, the Ki (usually the equilibrium dissociation constant of an inhibitor or competing ligand from its target) stood at 1760 nM in test [1] and 1910 nM on Bcl-2-like protein 1. In addition, the Ratio Ki in the test filed under Homo sapiens [2] amounted to 1.08.

Regarding `CC(C)CN(c1ccc(O)c(C(=O)O)c1)S(=O)(=O)c1ccc2ccccc2c1`, in the test filed under Homo sapiens [2], the Ratio Ki worked out at 5.94.

`Cc1cc(Oc2ccc(S(=O)(=O)N3CCCc4cc(C(=O)O)ccc43)cc2)cc(C)c1Cl`: the inhibition constant (Ki) at Bcl-2-like protein 1 is 3560 nM; in test [3], 2730 nM.

As to `Cc1cc(Oc2ccc(S(=O)(=O)N(Cc3ccccc3)c3ccc(C(=O)O)c(O)c3)cc2)cc(C)c1Cl`, in the test listed under Homo sapiens [2], the Ratio Ki amounted to 2.65.

As for `Cc1cc(Oc2ccc(S(=O)(=O)N3CC(C(=O)O)Cc4ccccc43)cc2)cc(C)c1Cl` (racemic), at Bcl-2-like protein 1, the Ki was determined as 5010 nM. The Ratio Ki in the test filed under Homo sapiens [4] turned out to be 42.

Take `CC(C)CN(c1ccc(C(=O)O)c(O)c1)S(=O)(=O)c1ccc2ccccc2c1`: the Ratio Ki in the test filed under Homo sapiens [2] was found to be 3.12.

With `CC(C)CN(c1ccc(O)c(C(=O)O)c1)S(=O)(=O)c1ccc(-c2ccccc2)cc1`, in the test filed under Homo sapiens [2], the Ratio Ki was 1.59.

Take `Cc1cc(Oc2ccc(S(=O)(=O)N(CC(C)C)c3ccc(C(=O)O)c(O)c3)cc2)cc(C)c1Cl`: the inhibition constant Ki in test [1] came out at 778 nM; at Bcl-2-like protein 1, 1630 nM. For the same compound, in the test filed under Homo sapiens [2], the Ratio Ki came out at 2.09.

Regarding `CC(C)CN(c1ccc(C(=O)O)c(O)c1)S(=O)(=O)c1ccc(-c2ccccc2)cc1`, in the test listed under Homo sapiens [2], the Ratio Ki came to 2.63.

Take `CC(C)CN(c1ccc(C(=O)O)c(O)c1)S(=O)(=O)c1ccc(Oc2ccccc2)cc1`: the Ratio Ki in the test listed under Homo sapiens [2] is 3.12.

`Cc1cc(Oc2ccc(S(=O)(=O)N(CC(C)C)c3ccc(O)c(C(=O)O)c3)cc2)cc(C)c1Cl`: the Ratio Ki in the test filed under Homo sapiens [2] was determined as 4.96.

As for `CC(C)CN(c1ccc(O)c(C(=O)O)c1)S(=O)(=O)c1ccccc1`, the inhibition constant Ki on Bcl-2-like protein 1 came to 49300 nM. In addition, in the test filed under Homo sapiens [2], the Ratio Ki is 1.06.

Take `CC(C)CN(c1ccc(C(=O)O)c(O)c1)S(=O)(=O)c1ccccc1`: the Ratio Ki in the test listed under Homo sapiens [2] turned out to be 0.8.
